Laboratory results taken from ChEMBL document CHEMBL4359864, “The synthesis and in vitro biological evaluation of novel fluorinated tetrahydrobenzo[j]phenanthridine-7,12-diones against Mycobacterium tuberculosis” (Eur J Med Chem, 2019).

Key:
CYP450 [1] = target: T1, CYP450 (Homo sapiens, UniProt P04798+P05177+P05181+P08684+P10632+P10635+P11509+P11712+P13584+P20813+P20815+P20853+P24462+P24903+P33260+P33261+P51589+P78329+P98187+Q02928+Q08477+Q16678+Q16696+Q5TCH4+Q6VVX0+Q7Z449+Q8TAV3+Q96SQ9+Q9HB55); test: Microsomal stability in human liver microsomes assessed as CYP450-mediated metabolism by measuring compound remaining at 5 uM and measured for 15 mins in presence of NADPH by UPLC-MS/MS analysis (reference value: 100%); assay type: ADME; settings: read-out: Stability
Method in brief: (§1)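 Compound at 5 µM with 0.5 mg/mL liver microsomes in PBS. Phase I was started with 1 mM NADPH; phase II used 2 mM UDPGA. Diclofenac served as reference. Samples taken at 0, 15, 30 and 60 min were quenched in ice-cold acetonitrile, centrifuged at 4°C and analysed by LC-MS. Mean of at least two replicates ± SD.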

CYP450 [2] = target: T1, CYP450; test: Microsomal stability in human liver microsomes assessed as CYP450-mediated metabolism by measuring compound remaining at 5 uM and measured for 30 mins in presence of NADPH by UPLC-MS/MS analysis (reference value: 100%); assay type: ADME; settings: read-out: Stability; method in brief: as §1
Klebsiella pneumoniae = test: Antibacterial activity against Klebsiella pneumoniae ATCC 13883 incubated for 24 hrs by resazurin dye based fluorimetric assay; assay type: functional, organism-based; settings: ATCC 13883, 24 h
Method in brief: (§2)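 Resazurin microtiter assay: compounds from 10 mM DMSO stock, twofold serial dilutions from 64 µM final in growth medium, in triplicate. Inoculum from frozen glycerol stocks. Exposure 24 h, or 7 days for Mtb H37Ra (7H9 + 0.5% glycerol + 10% OADC). Then 0.01% resazurin was added and plates were incubated at 37°C until pink. Fluorescence read at ex 550/em 590 nm; mean of triplicates.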

[3] = Selectivity index, ratio of […] for cytotoxicity against mouse J774A.1 cells; assay type: toxicity, cell-based; settings: read-out: Selectivity Index
Escherichia coli = test: Antibacterial activity against Escherichia coli ATCC 8739 incubated for 24 hrs by resazurin dye based fluorimetric assay; assay type: functional, organism-based; settings: ATCC 8739, ATCC 8739, 24 h; method in brief: as §2
[4] = Genotoxicity in Salmonella typhimurium TA104 harboring with pr1 assessed as S/N ratio at 1 to 100 uM measured for 4 hrs with 5 mins interval in presence of rat liver S9 fraction by luminescence based assay; assay type: toxicity, subcellular; settings: salmonella enterica subsp. enterica serovar typhimurium, s9, 4 h
Method in brief: (§3)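 VITOTOX test. Genox (recN2-4) and Cytox (pr1) S. typhimurium TA104 strains were diluted 250-fold and grown in 869 medium for 16 h at 36°C with shaking, then diluted 10-fold and grown 1 h more. Compounds tested at 1, 10 and 100 µM, with or without rat liver S9-mix. Luminescence read for 4 h at 5-min intervals. S/N thresholds: Genox >1.5 genotoxic; Cytox <0.8 toxic, >1.5 luminescence artefact.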

UGT = test: Microsomal stability in mouse liver microsomes assessed as UGT-mediated metabolism by measuring compound remaining at 5 uM and measured for 30 mins in presence of UDPGA by UPLC-MS/MS analysis (reference value: 100%); assay type: ADME; settings: read-out: Stability; method in brief: as §1
[5] = Cytotoxicity against mouse J774A.1 cells assessed as reduction in cell viability incubated for 24 hrs by neutral red uptake assay; assay type: cell-based, J774.A1
Method in brief: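 J774A.1 cells in DMEM + 10% iFCS, 37°C, 5% CO2, seeded at 40.000 cells/well and left overnight. Twofold dilutions from 128 µM final; 24 h exposure. Neutral red uptake for 3 h, dye extracted with 1:1 ethanol/acetic acid, OD read at 530 nm (reference 620 nm). CC50 = 50% reduction in uptake; mean of triplicates.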

[6] = Genotoxicity in Salmonella typhimurium TA104 harboring with pr1 assessed as S/N ratio at 1 to 100 uM measured for 4 hrs with 5 mins interval by luminescence based assay; assay type: toxicity; settings: salmonella enterica subsp. enterica serovar typhimurium; method in brief: as §3
[7] = Genotoxicity in Salmonella typhimurium TA104 harboring with RecN2-4 assessed as S/N ratio at 1 to 100 uM measured for 4 hrs with 5 mins interval in presence of rat liver S9 fraction by luminescence based assay; assay type: toxicity, subcellular; settings: salmonella enterica subsp. enterica serovar typhimurium, s9, 4 h; method in brief: as §3
CYP450 [8] = test: Microsomal stability in mouse liver microsomes assessed as CYP450-mediated metabolism by measuring compound remaining at 5 uM and measured for 30 mins in presence of NADPH by UPLC-MS/MS analysis (reference value: 100%); assay type: ADME; settings: read-out: Stability; method in brief: as §1
[9] = system: Mycobacterium tuberculosis; test: Induction of ROS generation in Mycobacterium tuberculosis H37Ra ATCC 25177 assessed as increase in superoxide radicals incubated with CMH probe for 50 mins followed by compound addition and measured for 3 to 48 hrs by EPR analysis; assay type: functional
Method in brief: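 Mtb H37Ra cultures were exposed to compound, rifampicin or moxifloxacin (2 x MIC), alongside untreated controls. Samples were measured by EPR at 3, 6, 24 and 48 h. Spectra were simulated and double-integrated (aN = 1.58 mT) and converted to absolute CMH radical concentration by calibration. Mean of at least three replicates ± SD; two-way ANOVA with Tukey test.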

Question: For O=C1C2=C(C(=O)c3c1cnc1ccccc31)C1CCC2C1 (stereo not drawn), which remaining at 0.25 h, 5 µM (CYP450 [1]) is on record?
Answer: 100%

Question: And the remaining at 0.5 h, 5 µM (CYP450 [2])?
Answer: 100%

Question: What about the IC50 (Klebsiella pneumoniae) of the same compound?
Answer: > 64 µM

Question: What about the selectivity ratio [3] of the same compound?
Answer: 10.2

Question: What about the IC50 (Escherichia coli) of the same compound?
Answer: > 64 µM

Question: What about the Ratio [4] of the same compound?
Answer: >= 0.8

Question: And the remaining at 0.5 h, 5 µM (UGT)?
Answer: 86%

Question: And the CC50 at 24 h [5]?
Answer: 64.5 µM

Question: And the Ratio [6]?
Answer: >= 0.8

Question: What about the Ratio [7] of the same compound?
Answer: <= 1.5

Question: What about the remaining at 0.5 h, 5 µM (CYP450 [8]) of the same compound?
Answer: 100%

Question: Which remaining at 0.25 h, 5 µM (CYP450 [1]) does the source give for O=C1C2=C(C(=O)c3c1cnc1c(F)cccc31)C1CCC2C1 (stereo not drawn) here?
Answer: 100%

Question: What about the “fold change (FC)” value [9] of the same compound?
Answer: 2.85

Question: What about the remaining at 0.5 h, 5 µM (CYP450 [2]) of the same compound?
Answer: 100%

Question: What about the IC50 (Klebsiella pneumoniae) of the same compound?
Answer: > 64 µM

Question: What about the selectivity ratio [3] of the same compound?
Answer: 19.3

Question: What about the IC50 (Escherichia coli) of the same compound?
Answer: > 64 µM

Question: What about the Ratio [4] of the same compound?
Answer: >= 0.8

Question: What about the remaining at 0.5 h, 5 µM (UGT) of the same compound?
Answer: 70%

Question: What about the CC50 at 24 h [5] of the same compound?
Answer: 85.5 µM

Question: And the Ratio [6]?
Answer: >= 0.8

Question: And the Ratio [7]?
Answer: <= 1.5

Question: What about the remaining at 0.5 h, 5 µM (CYP450 [8]) of the same compound?
Answer: 100%
